OX1R antag-1: blocks the human orexin 1 receptor | actives 1.8% (n = 330,000) | O43613 | inhibition, % at 6.6 µM | OX1R-expressing cells, FRET antagonist read-out; in the data active = inhibition mostly above about 38%, no sharp cut-off; inactive = mostly below about 40%;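 also: 0% = agonist challenge alone and 100% = reference antagonist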
OXTR potentiator: potentiates the human oxytocin receptor response | P30559 | CHO-OTR cells, Fluo-8 calcium fluorescence, potentiator mode; 0% = oxytocin EC15, 100% = EC100 | activation, % at 3 µM | actives 0.061% (n = 320,000);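 active = activation above that plate's cutoff, the mean activation of tested compounds plus 3 SD, cut at about 6.6% in these data, passing the limit was not always enough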;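 also: 100% uses oxytocin at 75 nM as the full agonist control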
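Replication – single well per compound, singlicate · Assay system – CHO cell line stably expressing human OTR · Timing – 6 min pre-incubation, 100 s read · Measure – normalized max/min fluorescence ratio, % activation · Doses – 3.0 µM, one dose · Detection – Fluo-8 calcium dye fluorescence · Probe or stimulus – oxytocin near EC15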
CHO parental Ca: counter-screen for OX1R antagonists: effect in parental CHO cells | parental CHO-K1, ATP-induced calcium, Fluo-8 fluorescence | inhibition, % at 5.6 µM | actives 0.63% (n = 330,000);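 active = inhibition above that plate's mean sample inhibition plus 3 SD, cut at about 26% in these data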;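 also: 0% = ATP-challenged DMSO wells and 100% = DMSO wells without ATP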
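Test system: untransfected parental CHO cell line; also added: ATP stimulus; dosing: 5.6 µM, single dose; signal: calcium-sensitive Fluo-8 fluorescence; measure: percent inhibition of ATP-evoked calcium rise, normalized to controls; benchmarks: low control ATP plus DMSO, high control DMSO only; replication: one well per compound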
V1R ag counter: V1a receptor agonism, counter-screen for OXTR agonists. AID 2797. P37288. actives 0.25% (n = 320,000). activation, % at 3 µM. CHO-V1R cells, Fluo-8 calcium fluorescence, agonist mode; 0% DMSO, 100% 3 nM vasopressin;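 active = activation above the mean activation of all tested compounds plus 3 SD, per screening run, cut at about 20% in these data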;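 also: signal is peak over basal fluorescence ratio across a 100 second FLIPR read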
Target sequence (P37288 whole entry, looked up): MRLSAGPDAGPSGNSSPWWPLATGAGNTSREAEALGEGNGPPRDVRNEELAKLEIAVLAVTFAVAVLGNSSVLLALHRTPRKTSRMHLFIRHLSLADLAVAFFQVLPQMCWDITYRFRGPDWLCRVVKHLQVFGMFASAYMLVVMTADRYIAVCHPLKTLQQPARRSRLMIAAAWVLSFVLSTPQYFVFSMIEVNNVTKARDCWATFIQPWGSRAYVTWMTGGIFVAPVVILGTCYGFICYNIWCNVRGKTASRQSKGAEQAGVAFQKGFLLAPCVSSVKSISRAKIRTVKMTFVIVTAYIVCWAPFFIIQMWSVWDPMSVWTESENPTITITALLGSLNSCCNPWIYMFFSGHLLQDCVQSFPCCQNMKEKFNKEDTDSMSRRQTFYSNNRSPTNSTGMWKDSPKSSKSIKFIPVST
OX1R antag-2: human HCRTR1 antagonism. O43613. CHO/OX1R cells, Fluo-8 calcium fluorescence, orexin A. inhibition, % at 5 µM. actives 0.43% (n = 330,000);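 active = inhibition above its plate's threshold, mean inhibition of all tested compounds on the plate plus 3 SD, cut at about 37% in these data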;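 also: 0% = orexin A challenge wells and 100% = SB-334867-A antagonist wells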
OXTR agonist: activates the human oxytocin receptor; actives 0.32% (n = 320,000); activation, % at 3 µM; CHO-OTR cells, Fluo-8 calcium fluorescence; normalized: DMSO 0%, oxytocin 100%;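 active = activation above the mean of all tested compounds plus 3 SD, cutoff set per screening run, cut at about 20% in these data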;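 also: peak over basal fluorescence ratio from a 100 s FLIPR kinetic read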
V1R ag confirm: confirmation of human vasopressin V1a receptor agonists. shares compounds with V1R ag counter. CHO-V1R cells, Fluo-8 calcium fluorescence, agonist. activation, % at 3 µM. actives 20% (n = 180);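 active = average activation exceeds primary screen hit cutoff, cut at about 21% in these data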;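 also: peak over basal fluorescence ratio during a 100 s FLIPR read; 0% = DMSO only wells and 100% = 3 nM vasopressin wells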
OXTR ag counter: activates oxytocin receptor in V1a agonist counter-screen; shares compounds with V1R ag counter; CHO-OTR cells, Fluo-8 calcium fluorescence; activation, % at 3 µM; actives 10% (n = 180);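 active = mean activation over three repeats above the cutoff from the earlier oxytocin receptor agonist screen, cut at about 20% in these data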;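 also: peak over minimum fluorescence ratio within a 100 second FLIPR read; 0% = DMSO only wells and 100% = oxytocin high control wells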
OX1R Fluo8 conf: OX1R (human) antagonism, confirmed | CHO/OX1R cells, orexin A calcium Fluo-8 fluorescence | shares compounds with OX1R antag-2 | AID 492963 | actives 38% (n = 1,100) | inhibition, % at 5 µM; in the data active = inhibition above about 29%;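 also: 0% = agonist challenge alone and 100% = reference antagonist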
CHO Ca counter: counter-screen: parental CHO calcium response change, triplicate. shares compounds with OX1R antag-2. parental CHO-K1, ATP-induced calcium, Fluo-8 fluorescence. inhibition, % at 5.6 µM. actives 9.3% (n = 1,100). AID 492965;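 active = inhibition above a per-plate limit, the mean inhibition of that plate's test compounds plus 3 SD, cut at about 25% in these data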;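 also: 0% = ATP challenge with DMSO and 100% = DMSO without ATP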
* = called active by the depositor; x = no result shown. In the library only some 2.7% were active in any assay of this set; here they are far more common.

SMILES	OX1R antag-1	OXTR potentiator	CHO parental Ca	V1R ag counter	OX1R antag-2	OXTR agonist	OX1R Fluo8 conf	CHO Ca counter	others
O=C1N[C@@H](c2ccccc2)COC(=O)[C@@H](Cc2ccc(F)cc2)C/C=C\C[C@@H]1CC(=O)N(CCO)Cc1ccccc1	20	-11	11	36*	58	43*	63*	2
COc1ccccc1C(=O)NNC(=O)c1ccc(Br)cc1	3	-5	-15	0	-17	0	x	x
O=C(NCCCN1CCOCC1)c1cc(Cl)ccc1[N+](=O)[O-]	30	0	-3	1	6	0	x	x
Fc1ccc(NC(=S)Nc2ccc(F)c(Cl)c2)cc1Cl	36	-21	24	13	34	17	37*	61*
COc1ccc(CCNc2c(C)c(C)nc3ncnn23)cc1	11	-11	16	9	45*	15	25	77*
CCOc1ccccc1C(=O)NCC(=O)OCC(=O)c1c(N)n(C)c(=O)n(C)c1=O	0	-2	-7	1	-12	2	x	x
N#CC1(NC(=O)COC(=O)CN2C(=O)c3ccccc3C2=O)CCCCC1	23	-1	4	-1	-12	1	x	x
COc1ccccc1C(=O)COC(=O)c1ccccc1O	31	-15	-5	-1	-37	-3	x	x
CCC(CO)Oc1cc(NCc2ccccc2)c2ncn(C(C)C)c2c1 (stereo unspecified)	14	5	-20	0	-24	1	x	x
Cc1noc(C)c1C(=O)OCC(=O)c1cc(C)n(Cc2ccccc2Cl)c1C	24	-21	23	5	49*	2	9	13
COc1ccc(-c2cccc(NC(=O)c3ccc4c(c3)OCO4)c2)nn1	27	-2	-23	-1	-20	-2	x	x
CC(=O)N1c2ccccc2C2CCCC[C@H]21 (stereo partly specified)	5	1	2	0	-16	1	x	x
O=C(CCNS(=O)(=O)c1ccc(Cl)cc1)Nc1ccncc1	13	-5	-5	1	0	1	x	x
COC(=O)CSc1nnc(-c2ccc(S(=O)(=O)NCc3ccccc3Cl)cc2)o1	14	-9	12	7	26	3	33*	10
C(=C\c1ccccc1)/CN1CCN(c2ncnc3c2oc2ccccc23)CC1	29	-10	16	6	48*	7	21	57*
COCCN(C(=O)c1ccccc1Oc1ccccc1)c1c(N)n(CC(C)C)c(=O)[nH]c1=O	-4	-1	-4	1	-16	-1	x	x
O=C1/C(=C\c2cccc(O)c2O)SC(=S)N1Cc1ccccc1	2	-3	2	0	-5	2	x	x
CCN1C(=S)SC(=O)C1=C1C=C(C)N(Cc2ccco2)C(C)=C1	20	-25	11	24*	19	19	x	x	V1R ag confirm=23*;OXTR ag counter=18
COc1cccc2cc(-c3cn4cccc(C)c4n3)c(=O)oc12	41	-10	4	0	-8	0	x	x
COc1ccc(NC2CCCN(C(=O)c3ccc4[nH]c(C)c(C)c4c3)C2)cc1OC (stereo unspecified)	21	-12	-20	2	-10	3	x	x
O=C(Nc1ccc(O)cc1)C1CCCN1S(=O)(=O)c1ccc(F)cc1 (stereo unspecified)	25	-9	0	1	-1	2	x	x
CC(=O)N1CCN(CC(=O)Nc2cc(S(=O)(=O)N3CCCCC3)ccc2C)CC1	1	-9	4	0	3	1	x	x
CC(C)(C)c1ccc(/C=C2\SC(=O)N(CCNC(=O)c3cccc(S(=O)(=O)N4CCOCC4)c3)C2=O)cc1	5	-7	20	1	24	3	x	x
CCN(C(=O)COC(=O)c1ccc(Cl)cc1N)C1CCCCC1	29	-8	-5	-2	-14	-1	x	x
O=C(OCc1ccc(COC(=O)c2cccnc2Cl)cc1)c1cccnc1Cl	18	-27	12	9	58*	11	30*	36*
SMILES	OX1R antag-1	OXTR potentiator	CHO parental Ca	V1R ag counter	OX1R antag-2	OXTR agonist	OX1R Fluo8 conf	CHO Ca counter	others
Cc1ccc(NC(=O)C2COc3ccccc3O2)cc1S(=O)(=O)N1CCCCC1 (stereo unspecified)	9	-2	-5	5	-6	-1	x	x
O=C(N/N=C/c1sc(=O)[nH]c1-[n+]1ccc2ccccc2c1)c1ccccc1[O-]	19	-3	-1	27*	3	17	x	x	V1R ag confirm=1;OXTR ag counter=0
C[C@H](CO)N1C[C@H](C)[C@@H](CN(C)C(=O)Nc2ccc(C(F)(F)F)cc2)Oc2c(NC(=O)CCC(F)(F)F)cccc2C1=O	12	-4	-21	2	-23	1	x	x
CCN(CC)S(=O)(=O)c1ccc(N2CCc3cc(OC)c(OC)cc3C2)nc1	26	2	-19	2	-29	2	x	x
COc1ccc(/C=C2/C(=O)C(C)(C(C)C)CCC2C)cc1 (stereo unspecified)	-9	-15	5	20*	-12	-1	x	x	V1R ag confirm=0;OXTR ag counter=-1
COC(=O)[C@]1(CC(C)C)N[C@H](c2ccc(-c3ccc(F)cc3)c(OC)c2)[C@@H]2C(=O)N(C)C(=O)[C@@H]21	1	-6	-13	0	-21	-1	x	x
Cc1ccc(C2(C)NC(=O)N(CC(=O)N(Cc3ccccc3)C(C)(C)C)C2=O)cc1 (stereo unspecified)	21	-17	-21	0	-35	-1	x	x
COc1cccc(CNC(=O)c2cccc(S(=O)(=O)N3CCN(c4ccc(F)cc4)CC3)c2)c1	22	-17	12	9	24	10	26	3
CC1=NN(c2ccc(Cl)cc2)C(=O)C1C(c1cccc(O)c1)c1c(C)[nH]n(-c2ccc(Cl)cc2)c1=O (stereo unspecified)	22	-9	1	20*	12	13	x	x	V1R ag confirm=2;OXTR ag counter=1
Cn1c(NC2CCCCC2)c(N=O)c(=O)n(C)c1=O	12	-3	-1	1	3	2	x	x
CCOC(=O)Nc1ccc(C(=O)c2ccncc2)cc1	5	-14	0	20*	-6	0	x	x	V1R ag confirm=0;OXTR ag counter=0

Screening results as filed in PubChem.
